An excerpt weighted towards active compounds, which were near 2.4% of everything screened.
S1P4 ag – agonists of human S1P4 receptor. S1P4-expressing cell line, agonist reporter assay. O95977. hit rate 0.35% among 220,000. AID 1509. activation, % at 4.98 µM; in the data active = activation above about 11%
S1P4 antag – antagonists of human S1P4 receptor. O95977. S1P4-expressing cells, antagonist mode, reporter read-out. hit rate 0.26% among 220,000. AID 1510. inhibition, % at 4.98 µM; in the data active = inhibition above about 29%
NPY-Y1 antag – blocks the human neuropeptide Y Y1 receptor | P25929 | HEK293-CNG Y1 cells, membrane potential fluorescence; NPY at EC95, then isoproterenol | inhibition, % at 3.6 µM | hit rate 1% among 200,000 | AID 1040;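 active = inhibition above the campaign mean inhibition of all tested compounds plus 3 SD, cut at about 20% in these data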
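Material: Y1- and CNG-channel-expressing HEK293 cells / Probe or stimulus: NPY 25 nM then isoproterenol 1 µM plus Ro 20-1724 25 µM / Doses: 3.6 µM single dose, DMSO 0.4% / Schedule: compound incubation 1 h at room temperature, readout 45 min post-stimulation / Signal: membrane potential fluorescence / Benchmarks: isoproterenol-only wells as full block versus NPY-plus-isoproterenol wells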
NPY1 pot ag – human NPY-Y1 potentiation or agonism, primary screen | NPY-Y1 expressing cells, potentiator/agonist activation | activation, % at 3.6 µM | AID 1304 | hit rate 0.37% among 220,000; in the data active = activation above about 33%, passing the limit was not always enough;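 also: cells stimulated with NPY at EC10 then isoproterenol at EC100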
NPY Y2 blocker – antagonists of human neuropeptide Y receptor Y2 | P49146 | NPY-Y2 expressing cells, antagonist mode | inhibition, % at 2.7 µM | hit rate 0.99% among 140,000 | AID 793; in the data active = inhibition above about 17%
Target sequence (P49146 whole entry, looked up): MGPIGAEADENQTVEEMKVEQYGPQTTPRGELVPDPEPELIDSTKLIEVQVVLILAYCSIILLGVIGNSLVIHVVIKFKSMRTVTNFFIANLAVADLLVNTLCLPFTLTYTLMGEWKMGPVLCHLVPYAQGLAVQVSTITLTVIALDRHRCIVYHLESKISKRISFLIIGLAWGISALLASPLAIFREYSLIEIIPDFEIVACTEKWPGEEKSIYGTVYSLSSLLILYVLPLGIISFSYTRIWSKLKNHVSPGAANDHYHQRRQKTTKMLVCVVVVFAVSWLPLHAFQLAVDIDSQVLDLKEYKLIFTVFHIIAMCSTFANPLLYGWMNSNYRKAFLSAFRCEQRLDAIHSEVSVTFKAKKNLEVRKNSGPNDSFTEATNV
NPY2 pot ag – human NPY-Y2 potentiation or agonism, primary screen | P49146 | cells expressing NPY-Y2, potentiator/agonist read-out | activation, % at 3.6 µM | hit rate 0.45% among 220,000; in the data active = activation above about 27%;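 also: cells stimulated with NPY near EC25 plus isoproterenol at EC100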
NPY-Y1 antag ct – human NPY-Y1 antagonism in NPY-Y2 counter-screen. inhibition, % at 3.6 µM. shares compounds with NPY Y2 blocker. AID 1256. hit rate 19% among 710. cell-based NPY-Y1 antagonism counterscreen; in the data active = inhibition above about 20%;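 also: cells challenged with NPY then isoproterenol with cAMP sensed through a CNG channel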
NPY-Y2 ant conf – confirmation of human neuropeptide Y receptor Y2 antagonists; hit rate 32% among 710; HEK293 NPY-Y2 CNG channel, membrane potential fluorescence; shares compounds with NPY Y2 blocker; AID 1257; inhibition, % at 2.8 µM;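 active = mean inhibition of triplicate wells above the hit cutoff set in the primary screen, cut at about 17% in these data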
NPY-Y2 confirm – human NPY-Y2 potentiation or agonism, confirmation; shares compounds with NPY2 pot ag; cell-based NPY-Y2 potentiator/agonist assay; activation, % at 3.6 µM; hit rate 20% among 450; AID 1539; in the data active = activation above about 33%
NPY-Y1 potentiator – potentiates or activates NPY-Y1, counter-screen for NPY-Y2 hits; hit rate 20% among 450; activation, % at 3.6 µM; Y1 HEK293-CNG cells, membrane potential fluorescence; AID 1651; shares compounds with NPY2 pot ag; in the data active = activation above about 45%;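 also: cells stimulated with submaximal NPY then isoproterenol with phosphodiesterase inhibitor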
NPY-Y1 agonist 2 – activates human NPY-Y1, counter-screen for NPY-Y2 potentiators; AID 1702; activation, % at 3.6 µM; HEK293 Y1-CNGC, membrane potential fluorescence, agonism; shares compounds with NPY2 pot ag; hit rate 37% among 450;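 active = activation above the mean of DMSO-only control wells plus 3 SD, cut at about 18% in these data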;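 also: cells stimulated with 1 µM isoproterenol plus the PDE inhibitor Ro 20-1724; Y1 agonists lower the membrane potential dye signal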
CNGC inhibitor – cyclic nucleotide gated channel inhibition as counter-screen. shares compounds with NPY2 pot ag. HEK293-CNG parental, isoproterenol cAMP, membrane potential fluorescence. inhibition, % at 3.6 µM. hit rate 32% among 450. AID 1703;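 active = inhibition above the control-well mean plus 3 SD of those wells, cut at about 22% in these data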
NPY-Y2 ag 2 – counter-screen for NPY-Y2 potentiators: agonists of human NPY-Y2 | shares compounds with NPY2 pot ag | HEK293 Y2/CNGC cells, membrane potential fluorescence, agonist mode | activation, % at 3.6 µM | hit rate 56% among 450 | AID 1710;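 active = activation above the mean of solvent-only control wells plus 3 SD, cut at about 10% in these data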;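 also: cells stimulated by isoproterenol with no NPY added so direct agonism is tested; agonism lowers probe fluorescence through less cAMP and CNG channel opening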
S1P4 agonist cf – human S1P4 agonism, confirmation. shares compounds with S1P4 ag. activation, % at 4.98 µM. S1P4 agonist cell-based reporter assay. hit rate 7% among 740; in the data active = activation above about 12%
S1P1 agonist – activates human S1P1, counter-screen for S1P4 agonists; shares compounds with S1P4 ag; activation, % at 4.98 µM; hit rate 4% among 740; S1P1 agonist cell-based assay, activation; in the data active = activation above about 21%
S1P4 antag conf – human S1P4 antagonism, confirmation. shares compounds with S1P4 antag. S1P4-expressing cell line, antagonist mode, reporter read-out. inhibition, % at 4.98 µM. hit rate 71% among 520; in the data active = inhibition above about 30%
S1P1 antagonist – counter-screen for S1P4 antagonists: antagonists of human S1P1 | shares compounds with S1P4 antag | cell-based S1P1 antagonist counterscreen, inhibition | inhibition, % at 4.98 µM | hit rate 37% among 520; in the data active = inhibition above about 40%;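 also: receptor stimulated with S1P near its EC80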
Of the large screens only hits and unclear results are named; the others gave an inactive call (follow-up assays come after a bar, where shown).

CCn1c(SCc2ccc(C#N)cc2)nnc1-c1cccc(Cl)c1	none
CN(C)CCCNS(=O)(=O)c1ccc(N2CCC(c3ccc(Cl)cc3)=N2)cc1	S1P4 ag 96, NPY Y2 blocker 18 | NPY-Y1 antag ct inactive | NPY-Y2 ant conf inactive | S1P4 agonist cf 59 | S1P1 agonist 153
c1ccc(C(Cc2nc(-c3ccncc3)no2)c2ccccc2)cc1	NPY Y2 blocker 23, NPY2 pot ag 42 | NPY-Y1 antag ct inactive | NPY-Y2 ant conf inactive | NPY-Y2 confirm inactive | NPY-Y1 potentiator inactive | NPY-Y1 agonist 2 inactive | CNGC inhibitor inactive | NPY-Y2 ag 2 inactive
O=C(NC(Nc1nc2ccc([N+](=O)[O-])cc2s1)(C(F)(F)F)C(F)(F)F)c1ccccc1Cl	S1P4 antag 43, NPY1 pot ag 55, NPY Y2 blocker 24, NPY2 pot ag 83 | NPY-Y1 antag ct inactive | NPY-Y2 ant conf inactive | S1P4 antag conf 64 | S1P1 antagonist inactive
Cc1onc(-c2ccccc2)c1C(=O)Nc1ccncc1	none
COc1ccc(C(=O)C(CN2CCOCC2)c2ccccc2)cc1F (configuration not stated)	S1P4 antag 33, NPY Y2 blocker 17 | NPY-Y1 antag ct inactive | NPY-Y2 ant conf inactive | S1P4 antag conf 46 | S1P1 antagonist inactive
C/C(CC1CC(COCC(C)C)OC1=O)=N\NC(N)=S (configuration not stated)	S1P4 ag 13, NPY Y2 blocker 27 | NPY-Y1 antag ct inactive | NPY-Y2 ant conf inactive | S1P4 agonist cf inactive | S1P1 agonist inactive
N#Cc1cn(CCOc2ccc(F)cc2)c2ccccc12	none
COc1ccccc1N1Cc2ccccc2C1	none
COc1ccc(NC(=O)CN(Cc2ccccc2)S(C)(=O)=O)cc1	none
